# ChEMBL document CHEMBL1129239, “Synthesis and structure--activity relationships of fused imidazopyridines: a new series of benzodiazepine receptor ligands” (J Med Chem, 1996)
# The source made the active and inactive calls. The rule behind the calls is not given here.
# How the values were obtained:
# Mus musculus [1] = species on record: Mus musculus; experiment: Activity in mouse pentylenetetrazole convulsant test.; assay type: functional
# Procedure, shortened: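 Male mice, 8-16 per group. Test compound dosed orally 1 h before sc PTZ, either a convulsive 125 mg/kg (protection) or a subconvulsive 75 or 90 mg/kg (potentiation). Animals were watched 2 h for tonic convulsions and death. ED50 came from probit analysis.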
# [2] = molecular target: GABA-A receptor; anion channel; experiment: Displacement of [3H]diazepam from rat cerebral cortex benzodiazepine receptor; assay type: tissue-based
# Mus musculus [3] = experiment: Inverse agonist activity was evaluated by Mouse pentylenetetrazole (PTZ) proconvulsant activity test; by administering 75 mg/kg convulsive dose of PTZ, 1 hr after oral administration of test compound; assay type: functional
# Procedure, shortened: (§1)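 Male mice, 8-16 per group. Test compound given po, followed 1 h later by a subconvulsive dose of PTZ (75 mg/kg sc). Tonic convulsions and death were scored over a 2-h observation.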
# Mus musculus [4] = experiment: Inverse agonist activity was evaluated by Mouse pentylenetetrazole (PTZ) proconvulsant activity test; by peroral administration of 90 mg/kg convulsive dose of PTZ.; assay type: functional; conditions: route oral
# Mus musculus [5] = experiment: Inverse agonist activity was evaluated by Mouse pentylenetetrazole (PTZ) proconvulsant activity test; by peroral administration of 90 mg/kg convulsive dose of PTZ; inactive to 10 mg/kg administered intravenously; assay type: functional, organism-based
# Mus musculus [6] = experiment: Agonist activity was evaluated by mouse pentylenetetrazole (PTZ) convulsant test; inactive to 10 mg/kg administered intravenously; assay type: functional, organism-based; set-up: dose 10 mg/kg
# Mus musculus [7] = experiment: Inverse agonist activity was evaluated by Mouse pentylenetetrazole (PTZ) proconvulsant activity test; at 7.7-119.81 mg/kg by peroral administration of 90 mg/kg convulsive dose of PTZ.; assay type: functional; conditions: route oral
# Mus musculus [8] = experiment: Inverse agonist activity was evaluated by Mouse pentylenetetrazole (PTZ) proconvulsant activity test at 28.18 mg/kg by administering 75 mg/kg convulsive dose of PTZ, 1 hr after oral administration of test compound; assay type: functional; procedure, shortened: as §1
# Mus musculus [9] = experiment: Inverse agonist activity was evaluated by Mouse pentylenetetrazole (PTZ) proconvulsant activity test; at 3.64-18.28 mg/kg by peroral administration of 90 mg/kg convulsive dose of PTZ.; assay type: functional; conditions: route oral
# Mus musculus [10] = experiment: Inverse agonist activity was evaluated by Mouse pentylenetetrazole (PTZ) proconvulsant activity test at 11.71-22.28 mg/kg by administering 75 mg/kg convulsive dose of PTZ, 1 hr after oral administration of test compound; assay type: functional; procedure, shortened: as §1
# Mus musculus [11] = experiment: Inverse agonist activity was evaluated by Mouse pentylenetetrazole (PTZ) proconvulsant activity test at 25.87-58.54 mg/kg by administering 75 mg/kg convulsive dose of PTZ, 1 hr after oral administration of test compound; assay type: functional; procedure, shortened: as §1
# Mus musculus [12] = experiment: Inverse agonist activity was evaluated by Mouse pentylenetetrazole (PTZ) proconvulsant activity test at 14.6-34.51 mg/kg by peroral administration of 90 mg/kg convulsive dose of PTZ.; assay type: functional; conditions: route oral
# Mus musculus [13] = experiment: Inverse agonist activity was evaluated by Mouse pentylenetetrazole (PTZ) proconvulsant activity test at 50 mg/kg by administering 75 mg/kg convulsive dose of PTZ, 1 hr after oral administration of test compound; assay type: functional; procedure, shortened: as §1
# Mus musculus [14] = experiment: Inverse agonist activity was evaluated by Mouse pentylenetetrazole (PTZ) proconvulsant activity test 9.76-20.68 mg/kg by peroral administration of 90 mg/kg convulsive dose of PTZ.; assay type: functional; conditions: route oral
Ki [2] [nM],Compound,ED50 (Mus musculus [1]) [mg/kg],other results
0.9,COc1ccc2[nH]cc3nc(-c4cc(C)no4)nc-3c2c1,21.6,
15.6,Cc1cc(-c2nc3c4c(ncc3[nH]2)CCCCC4)on1,12.4,
2.7,c1cc(-c2nc3c[nH]c4c(c-3n2)COCC4)no1,,ED50 (Mus musculus [3]): 25 mg/kg; ED50 (Mus musculus [4]): 19.6 mg/kg
13.7,Cc1cc(-c2nc3c(cnc4cccc(Cl)c43)[nH]2)on1,8.53,
1.1,CCc1cc(-c2nc3c(cnc4ccccc43)[nH]2)no1,19.2,
270,Clc1ccc(-c2nc3c(cnc4ccccc43)[nH]2)cc1,,
9.5,COc1ccc2c3nc(-c4cc(C)no4)nc-3c[nH]c2c1,,ED50 (Mus musculus [3]): 46.2 mg/kg; Animals affected (Mus musculus [5]): inactive; ED50 (Mus musculus [6]): inactive
5.2,c1cc(-c2nc3c4c(ncc3[nH]2)CCCCC4)no1,,Animals affected (Mus musculus [5]): inactive; ED50 (Mus musculus [6]): inactive
0.8,Fc1ccc2[nH]cc3nc(-c4ccon4)nc-3c2c1,,ED50 (Mus musculus [7]): 16.5 mg/kg; ED50 (Mus musculus [8]): 64.1 mg/kg
18.8,Cc1cc(-c2nc3c(cnc4cc(Cl)ccc43)[nH]2)on1,29.8,
0.9,Fc1ccc2c3nc(-c4ccon4)nc-3c[nH]c2c1,39.9,
7.2,COc1ccc2c3nc(-c4ccon4)nc-3c[nH]c2c1,,ED50 (Mus musculus [9]): 8.77 mg/kg; ED50 (Mus musculus [10]): 16.2 mg/kg
0.9,Cc1cc(-c2nc3c(cnc4ccccc43)[nH]2)on1,5.89,
,Cc1cc(-c2nc3c(cnc4c(Cl)cccc43)[nH]2)on1,,Animals affected (Mus musculus [5]): inactive; ED50 (Mus musculus [6]): inactive
0.9,Cc1cc(-c2nc3c(cnc4ccccc43)[nH]2)no1,16.4,
3.4,Fc1cccc2[nH]cc3nc(-c4ccon4)nc-3c12,,ED50 (Mus musculus [11]): 35.7 mg/kg; ED50 (Mus musculus [12]): 21.2 mg/kg
3.5,Clc1ccc2c3nc(-c4ccon4)nc-3c[nH]c2c1,27.2,
3.3,Cc1cc(-c2nc3c4c(ncc3[nH]2)CCOC4)on1,11.2,
0.8,Clc1ccc2[nH]cc3nc(-c4ccon4)nc-3c2c1,,Animals affected (Mus musculus [13]): 25%; ED50 (Mus musculus [14]): 14.2 mg/kg
4.5,Cc1cc(-c2nc3c(cnc4ccccc43)[nH]2)cs1,,
